Rows were chosen to be rich in hits. Some 2.5% of all compounds tested hit in one or more screens of this group.
T cell HTS – modulates CD8 T cell binding to vesicles; response (vesicle binding), % at 7 µM; actives 0.068% (n = 330,000); 2C CD8+ T cell-vesicle binding, flow cytometry; active compounds read low; AID 2052;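 active = response, share of CD8 T cells binding vesicles, and their 90th percentile fluorescence all below set limits, cut at about 80% in these data, passing the limit was not always enough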;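 note: values below 100% mean blocked vesicle binding to the CD8+ T cells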
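Incubation: binding step 1.5 h, 37 °C, antibody labelling 20 min, ice; system: murine 2C transgenic CD8+ T lymphocytes; technique: cytometric PE anti-B7-1 and Alexa647 anti-CD8 signals after 1% paraformaldehyde fixation; also added: QL9-charged Drosophila Ld/ICAM-1/B7-1 vesicles; control set: naked versus QL9-loaded vesicles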
UCH37 DUB inh – blocks the human deubiquitinase UCH37 | Q9Y5K5 | actives 0.33% (n = 330,000) | purified proteasome/UCH37, Ub-AMC cleavage fluorescence | inhibition, % (test concentration not listed);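 active = mean inhibition over replicate wells above about 20%, limit read from the data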;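 note: 0% = compound-free wells with enzyme and 100% = wells lacking proteasome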
Target sequence (Q9Y5K5 whole entry, looked up): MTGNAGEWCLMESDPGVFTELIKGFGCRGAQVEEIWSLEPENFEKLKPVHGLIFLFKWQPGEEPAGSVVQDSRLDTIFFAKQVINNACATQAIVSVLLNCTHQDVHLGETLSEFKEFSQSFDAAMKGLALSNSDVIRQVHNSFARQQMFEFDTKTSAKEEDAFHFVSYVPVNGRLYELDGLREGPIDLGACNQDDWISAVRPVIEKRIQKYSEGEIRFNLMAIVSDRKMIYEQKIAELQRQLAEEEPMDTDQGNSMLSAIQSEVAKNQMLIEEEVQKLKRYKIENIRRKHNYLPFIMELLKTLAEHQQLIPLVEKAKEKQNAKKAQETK
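System: Proteasome-associated human UCH37 deubiquitinase; Input: 0.15 nM proteasome in added enzyme buffer; Also added: Ub-AMC substrate from 1 µM stock; Incubation: 30 min compound-proteasome preincubation then 25 min substrate reaction, room temperature; Detection: fluorescence, ex 355 nm, em 460 nm; Read-out: % inhibition of Ub-AMC cleavage fluorescence; Benchmarks: no-proteasome and no-compound wells.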
MEKK2 mut-MEK5 – signal of MEK5 binding to mutant human MEKK2 PB1 domain; percent response, % at 10 µM; actives 0.35% (n = 290,000); AID 1530; bead flow cytometry, Alexa488-MEK5 binding to MEKK2 mutant; in the data active = percent response above about 24%, passing the limit was not always enough
MEKK2wt PB1 HTS – raises or lowers MEK5 binding to wildtype human MEKK2 PB1 domain; bead flow cytometry, Alexa488-MEK5 binding to MEKK2 WT; actives lie on both sides; actives 1.1% (n = 290,000); AID 1531; binding response (% of control), % at 10 µM; in the data active = binding response below about 67% or above about 130%
Rce1 inhib – blocks yeast Ras-converting enzyme; Q03530; yeast membranes, quenched prenylated peptide cleavage fluorescence; calls only; actives 0.27% (n = 290,000);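 active = fall in fluorescence gain of 50% or more versus controls, with final raw signal at or below 3038400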;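 note: plate controls were neutral control wells for no effect and wells lacking membranes for full effect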
Target sequence (Q03530 whole entry, looked up): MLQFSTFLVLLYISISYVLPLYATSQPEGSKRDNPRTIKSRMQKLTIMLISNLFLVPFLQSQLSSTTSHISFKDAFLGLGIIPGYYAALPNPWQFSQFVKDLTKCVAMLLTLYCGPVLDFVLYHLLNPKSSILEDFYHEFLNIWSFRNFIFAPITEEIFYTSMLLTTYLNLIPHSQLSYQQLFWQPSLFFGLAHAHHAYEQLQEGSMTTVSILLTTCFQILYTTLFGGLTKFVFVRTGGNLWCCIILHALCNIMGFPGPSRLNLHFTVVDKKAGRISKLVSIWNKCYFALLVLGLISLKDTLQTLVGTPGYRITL
MEKK3 PB1 HTS – modulators (inhibitors or enhancers) of MEK5 binding to human MEKK3 PB1 domain; binding response (% of control), % at 10 µM; AID 1529; Q99759; actives 1.4% (n = 290,000); bead-based flow cytometry, Alexa488-MEK5 binding to MEKK3; actives lie on both sides; 0 = blocked by unlabeled MEK5, 100 = vehicle;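 active = binding response more than 3 SD above or below the average of its plate-row segment, actives on both sides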;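 note: Alexa488 bead fluorescence after subtracting the streptavidin-only scavenger bead signal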
Active calls of the source: *; i = inactive; / = not tested or not shown; + = active, no number; [ ] = dose if it differs, or a comment.

SMILES	T cell HTS	UCH37 DUB inh	MEKK2 mut-MEK5	MEKK2wt PB1 HTS	Rce1 inhib	MEKK3 PB1 HTS
N#CCOc1ccccc1C=Nn1nnnc1N	/	5	/	/	/	/
O=C(COC(=O)CCc1c[nH]c2ccccc12)NC(c1ccccc1)c1ccccc1	111	6	0	103	i	136*
CN(CC(=O)Nc1cccc(F)c1)C(=O)C1CCN(C(=O)c2ccc(Cl)cc2)CC1	448	/	/	/	/	/
CCCCCn1c(=O)c(-c2nc3ccccc3[nH]2)c(O)c2ccccc21	321	i	0	98	+	104
O=c1c(-c2ccc(O)cc2O)coc2cc(O)cc(O)c12	220	4	5	103	i	103
CC(=O)/C=C\c1ccccc1OC(=O)c1cc2ccccc2oc1=O	210	-5	2	100	i	98
CSc1nncn1N=Cc1ccccc1F	/	6	/	/	/	/
CCc1nnc(NC(=O)c2sc3nc4c(cc3c2N)CCCCC4)s1	247	-162	2	106	i	139*
CCOC(=O)Nc1c(C(=O)OC)[nH]c2cc(OC)ccc12	210	2	11	102	i	107
CCC(=NNC(=O)c1ccc(-c2ccccc2)cc1)C12CC3CC(CC(C3)C1)C2	/	2	/	/	/	/
CCN(CC)CCN(C(=O)/C=C/c1cccs1)c1nc2ccc(Cl)cc2s1	247	-3	13	156*	i	103
CC1CCCCN1CCCNC(=O)C1CCN(c2nnc(-n3cccc3)s2)CC1 (stereo not drawn)	136	0	22	150*	i	100
COc1ccc(C=NNC(=O)c2[nH]c3ccc(C)cc3c2-c2ccccc2)c(C(=O)O)c1OC	/	4	/	/	/	/
CCc1nc(N2CCN(C(=O)c3ccco3)CC2)c2oc3ccccc3c2n1	240	0	-6	88	i	77
O=S(=O)(c1ccccc1)N1N=C(c2ccc(Br)cc2)CC1c1ccco1 (stereo not drawn)	78	1	17	17*	i	102
CCN1CCN(CCNC(=O)c2ccc3nc(-c4cccc(C)c4)c(-c4cccc(C)c4)nc3c2)CC1	476	-406	25*	151*	i	104
O=C1Nc2ccccc2C1=Nc1sc2c(c1C(=O)NCCc1ccccc1)CCCC2	/	1	/	/	/	/
COc1ccccc1-c1cc(C(F)(F)F)nc(S(=O)(=O)CCCC(=O)NCc2ccc(F)cc2)n1	625	-13	-14	83	+	90
c1ccc(C2CC(=NN3CCOCC3)c3ccccc3O2)cc1 (stereo not drawn)	/	3	/	/	/	/
CCOc1ccc2nc(Cl)c(C3CC(c4ccco4)=NN3S(C)(=O)=O)cc2c1 (stereo not drawn)	69	-2	0	7.0*	i	90
COc1ccc(C2C(C(C)=O)=C(C)N=c3sc(=Cc4ccc5c(c4)OCO5)c(=O)n32)c(OC)c1 (stereo not drawn)	/	7	/	/	/	/
Cc1ccc(C(=O)NCC(=O)NN=Cc2cccs2)cc1C	/	0	/	/	/	/
O=C(/C=C/c1cn(-c2ccccc2)nc1-c1cccs1)NCCN1CCOCC1	52	-78	4	121	+	101
CN(C)c1ccc(C=NNC(=O)c2ccccc2O)o1	/	1	/	/	/	/
CCOC(=O)C1CCCN(S(=O)(=O)c2cc3[nH]c(=O)c(=O)[nH]c3cc2C)C1 (stereo not drawn)	115	-47	-2	97	+	98
SMILES	T cell HTS	UCH37 DUB inh	MEKK2 mut-MEK5	MEKK2wt PB1 HTS	Rce1 inhib	MEKK3 PB1 HTS
Cc1ccc(N(C(=O)c2ccc3c(c2)OCO3)C2C=CS(=O)(=O)C2)cc1C (stereo not drawn)	463	3	2	105	i	107
COC1=CC(=Cc2c(N)n3nc(CC(=O)N4CCCCC4)sc3nc2=O)C=C(OC)C1=O	323	/	-14	70*[inhibitor]	i	82*[inhibitor]
Cc1cc(C(F)(F)F)nn1CC(=O)N(C)C1CCCCC1	446	32*	9	102	i	100
NC(=NO)c1ccc([N+](=O)[O-])s1	/	9	/	/	/	/
COc1ccc(C(=O)/C=C/c2cn(CC(O)CN3CCN(C)CC3)c3ccccc23)cc1OC (stereo not drawn)	347	1	8	120	i	98
CCN(CC)CCNC(=O)c1ccc(NC(=O)/C=C/c2ccc3ccccc3n2)cc1	551	7	11	0.0*	i	87
COCc1cc(C)nc(OCC(=O)NN=Cc2ccc(C)o2)c1C#N	/	4	/	/	/	/
Cc1c(CCOC(=O)CC23CC4CC(CC(C4)C2)C3)sc[n+]1CC(=O)c1ccccc1	245	2	2	139*	i	115
C#CCOCCOCCOCCNc1nc(N2CCN(C(=O)C(Cc3cc4ccccc4[nH]3)n3cc(C(N)Cc4ccc(O)cc4)nn3)CC2)nc(N2CCN(C(=O)C(Cc3cc4ccccc4[nH]3)n3cc(C(N)Cc4ccc(O)cc4)nn3)CC2)n1 (stereo not drawn)	/	/	179*	298*	i	98
CC(=NNS(=O)(=O)c1ccccc1)c1ccc(NC(=O)C(F)(F)F)cc1	/	0	/	/	/	/
CC1CCN(Cc2c(C(=O)N/N=C/c3cccc(C(F)(F)F)c3)nnn2-c2nonc2N)CC1	365	/	2	97	+	100
O=C(OCc1ccccc1F)c1cnc(Cl)c(Cl)c1	137	5	-26	-10*[inhibitor]	i	0.0*[inhibitor]
Cc1ccnn1CC(=O)NN=Cc1ccc2c(c1)OCO2	/	3	/	/	/	/
CS(=O)(=O)N1N=C(c2cccs2)CC1c1ccccc1 (stereo not drawn)	248	4	12	0.0*	i	95
O=C(Nc1ccc2c(c1)OCCO2)c1cccc(C(=O)Nc2ccc3c(c2)OCCO3)c1	212	-21	8	107	i	105
CC1=NNC(=O)C1Cc1ccccc1 (stereo not drawn)	195	3	/	/	i	/
O=C1N/C(=N\N=Cc2cccs2)SC1Cc1ccc(Cl)cc1 (stereo not drawn)	/	7	/	/	/	/
CCCCCn1c(=O)[nH]c2cc(C(=O)N3CCN(C(=O)OCC)CC3)ccc2c1=O	292	-1	6	107	/	106
CC(=O)OC1=C(O)C(=O)c2ccccc2C1=O	360	/	1	100	+	101
O=C(Cn1c(=O)c2cccn2c2ccc(F)cc21)NCCCN1CCN(c2ccccc2F)CC1	222	5	27*	156*	i	108
CCCCCc1ccc(OCCCC[n+]2cccc(C)c2)c(CCCCC)c1	258	2	-10	124	/	72
Cc1ccc(NC(=S)C2=C(O)c3ccccc3N(C)S2(=O)=O)cc1	292	21*	3	100	i	103
Cc1nc(N2CCOCC2)c2cc(-c3ccccc3)sc2n1	377	-1	4	106	+	98
CCN(CC)c1ccc2c(Cl)cc(=O)oc2c1	52*	-78	1	90	i	98
COc1ccc(CC(=O)Nc2cc(C)ccn2)cc1OC	246	0	/	/	i	/

Assay outcomes: PubChem BioAssay, several laboratories
